Screening data from PubChem BioAssay.
In the library only some 1.9% were active in any assay of this set; here they are far more common.
HCV core dimer = inhibitors of HCV core protein dimerization, primary screen, biochemical, TR-FRET, high-throughput; AID 1899, 2009; 300,000 compounds, 0.33% hits; inhibition, % at 5 µM; TR-FRET GST/Flag-core106 dimerization, 1536-well;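 active means inhibition above the mean of all tested compounds plus 3 SD, set per screening campaign, cut at about 45% in these data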
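Test system: GST/Flag-tagged HCV core106 proteins; Medium: KF-containing HEPES buffer, pH 7.45, DTT, CHAPS, BSA; Times: compound-protein-antibody incubation 4 h at 22.5 °C; Detection: TR-FRET 671 and 617 nm emission; Benchmarks: wells lacking GST-core106 and wells with excess unlabelled core106.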
IMP-1 inh-1 = IMP-1 metallo-beta-lactamase inhibitors, primary screen, biochemical, epi-absorbance readout, Pseudomonas aeruginosa enzyme; metallo-beta-lactamase IMP-1 (Pseudomonas aeruginosa); purified IMP-1, nitrocefin hydrolysis, epi-absorbance fluorescence; inhibition, % at 5.6 µM; 290,000 compounds, 0.45% hits; AID 1556, 2009;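 active means inhibition above the mean plus 3 SD of all compounds in the same screening run, cut at about 4.5% in these data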;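 further: 0% = IMP-1 with DMSO and 100% = DMSO wells lacking enzyme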
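System: purified IMP-1; amount: IMP-1 0.2 nM before substrate addition; compound: single dose, 5.6 µM; times: 25 °C, 15 min preincubation, 25 min reaction; signal: Epi-absorbance via hydrolysed-nitrocefin quenching of white-plate fluorescence, 480/530 nm, EDTA stop; benchmarks: DMSO with and without IMP-1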
NadD inh = inhibitors of S. aureus NadD, primary screen, biochemical, colorimetric, uHTS. Nicotinate-nucleotide adenylyltransferase NadD (Staphylococcus aureus N315). inhibition, % at 20 µM. purified NadD enzyme, colorimetric absorbance read-out. 360,000 compounds, 0.78% hits; in the data active means inhibition above about 26%
VIM-2 inh = VIM-2 metallo-beta-lactamase inhibitors, primary screen, biochemical, epi-absorbance readout, Pseudomonas aeruginosa enzyme; inhibition, % at 5.6 µM; AID 1527, 2009; purified VIM-2, nitrocefin hydrolysis, epi-absorbance fluorescence; 290,000 compounds, 0.89% hits;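 active means inhibition above the mean of all tested compounds plus 3 SD, cutoff set per screening run, cut at about 7.5% in these data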;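 further: red hydrolysis product quenches plate fluorescence so inhibitors raise well fluorescence; 0% = enzyme with DMSO and 100% = DMSO without enzyme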
IMP-1 inh-2 = IMP-1 metallo-beta-lactamase inhibitors, confirmation, selectivity assay for selective VIM-2 inhibitor project, biochemical, epi-absorbance readout, triplicate; inhibition, % at 5.6 µM; shares compounds with VIM-2 inh; purified IMP-1, nitrocefin hydrolysis, epi-absorbance fluorescence; 1,300 tested, under 10 active; call rule not given here;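 further: 0% = enzyme with vehicle and 100% = vehicle without enzyme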
VIM-2 FRET inh = VIM-2 inhibitors in FRET format, confirmation, artefact control for selective VIM-2 inhibitor project, biochemical, epi-absorbance artifact exclusion | shares compounds with VIM-2 inh | 1,300 compounds, 23% hits | AID 1857, 2009 | purified VIM-2, CCF2 FRET substrate hydrolysis | inhibition, % at 5.6 µM;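 active means inhibition above the mean of all tested compounds plus 3 SD, cut at about 19% in these data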;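 further: 0% = VIM-2 plus DMSO and 100% = no enzyme wells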
TEM-1 counter = TEM-1 serine beta-lactamase inhibitors, counter-screen for VIM-2 inhibitor project, biochemical, epi-absorbance, HTS. inhibition, % at 5.6 µM. 1,300 compounds, 3% hits. shares compounds with VIM-2 inh. Purified TEM-1, nitrocefin hydrolysis, epi-absorbance fluorescence;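 active means inhibition above that campaign's mean inhibition plus 3 SD, cut at about 0.46% in these data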;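 further: 0% = TEM-1 with DMSO and 100% = TEM-1 with 100 µM potassium clavulanate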
Target sequence (P62593 whole entry, looked up): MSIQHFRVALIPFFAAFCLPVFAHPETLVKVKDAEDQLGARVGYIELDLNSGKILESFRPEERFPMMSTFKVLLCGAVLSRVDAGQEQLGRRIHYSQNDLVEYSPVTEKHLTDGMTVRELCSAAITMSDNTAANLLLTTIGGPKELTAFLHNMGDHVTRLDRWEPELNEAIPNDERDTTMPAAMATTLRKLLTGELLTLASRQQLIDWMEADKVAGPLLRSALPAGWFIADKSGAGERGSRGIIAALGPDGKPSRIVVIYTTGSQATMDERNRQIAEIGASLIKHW
VIM-2 confirm 2 = VIM-2 metallo-beta-lactamase inhibitors, confirmation, biochemical, epi-absorbance, hits shared with IMP-1 screen. 1,300 compounds, 96% hits. shares compounds with VIM-2 inh. inhibition, % at 5.6 µM. AID 2187, 2009. purified VIM-2, nitrocefin hydrolysis;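 active means inhibition of the VIM-2 beta-lactamase enzyme above about 11% from the earlier first-round screen, limit read from the data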;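 further: 0% = VIM-2 with DMSO and 100% = buffer wells without enzyme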
Starred values were filed as active, the others as inactive; . = no result shown.

SMILES	HCV core dimer	IMP-1 inh-1	NadD inh	VIM-2 inh	IMP-1 inh-2	VIM-2 FRET inh	TEM-1 counter	VIM-2 confirm 2
COc1ccccc1-c1ccc(/C=C2/C=C(C)OC2=O)o1	13.3	-1.0	7.2	-1.0	.	.	.	.
Cc1c(F)cccc1NS(=O)(=O)c1ccc(OCCNS(C)(=O)=O)cc1	-1.1	-0.2	-5.0	3.2	.	.	.	.
COc1ccc(OC)c(-n2c(-c3ccccc3)n[nH]c2=S)c1	2.9	-3.7	3.7	1.4	.	.	.	.
Cc1cc(C)n(-c2ccc([N+](=O)[O-])cc2-c2nn[nH]n2)n1	-3.0	-1.7	6.9	25.6*	-3.3	53.4*	-4.7	32.6*
CN(C)S(=O)(=O)N1CCC(Oc2cccc(C(=O)N3CCSCC3)c2)CC1	0.1	-4.3	1.4	-6.4	.	.	.	.
CCN(CC)C(=O)CSc1nnc2c3ccccc3n(C)c2n1	5.2	-5.6	-8.6	13.7*	-2.9	0.3	-5.0	24.4*
COc1ccc(-c2nnc3sc(CCN4C(=O)c5ccccc5C4=O)nn23)cc1	21.9	-2.3	4.1	18.2*	-2.3	-2.6	-3.2	3.7
O=C(Cc1cccs1)Nc1nnc(CCc2ccccc2)s1	11.8	0.8	-3.7	0.5	.	.	.	.
O=S(=O)(NCc1nnnn1-c1ccc(F)cc1)c1ccc(F)cc1	.	.	-4.3	.	.	.	.	.
O=C1/C(=C/c2ccco2)SC(=S)N1C1CCS(=O)(=O)C1 (stereo not drawn)	21.3	2.5	-1.1	-2.8	.	.	.	.
Cc1ccccc1C(=O)NCCCNC(=O)c1cnccn1	-21.7	-1.0	-4.4	-3.6	.	.	.	.
O=C(O)CC1Cc2ccccc2C1C(=O)O (stereo not drawn)	.	.	-1.9	.	.	.	.	.
O=C(c1cc2cc(Cl)ccc2[nH]1)N1CCN(C(=O)c2ccco2)CC1	26.9	-4.4	19.9	-2.3	.	.	.	.
COc1ccccc1-c1n[nH]c(=S)n1Cc1ccco1	-0.3	-4.0	.	15.7*	-3.0	46.7*	-7.3	28.6*
CC(Oc1ccc2c3c(c(=O)oc2c1)CCC3)C(=O)NC1CCN(Cc2ccccc2)CC1 (stereo not drawn)	-5.0	-2.5	-8.3	22.3*	-3.4	2.1	-6.5	31.4*
O=C1C(Cl)=C(O)C2(Cl)C(Cl)=C(Cl)C12Cl (stereo not drawn)	.	.	0.9	.	.	.	.	.
Cc1nc(C)c(/C(O)=C/c2nc3ccccc3oc2=O)s1	-2.9	-3.9	5.2	18.7*	-2.5	10.8	-5.7	2.0
Cc1ccc(S(=O)(=O)Nc2cccc(C(=O)NCc3ccccn3)c2)cc1F	-2.6	.	-4.6	.	.	.	.	.
Cn1c(N)c(C(=O)COC(=O)c2cc(C3CC3)nc3ccccc23)c(=O)n(C)c1=O	-10.7	-3.0	-6.7	13.2*	-2.3	9.4	-6.5	63.0*
CCCc1cc(=O)oc2cc(OCC(=O)NCCCn3ccnc3)c(Cl)cc12	-0.8	-3.4	-2.2	18.7*	-3.2	-4.0	-6.1	30.3*
N#Cc1c(C(F)(F)F)cc(Cc2ccccc2)nc1SCC(=O)NCC(=O)O	5.2	.	-1.6	.	.	.	.	.
Cn1c(N)c(C(=O)c2cc(-c3ccccn3)nc3ccccc23)c(=O)[nH]c1=O	.	-15.1	3.4	37.9*	-5.7	-13.9	-6.6	42.2*
COc1cccc(NC(C)C(=O)Nc2cc([N+](=O)[O-])ccc2Cl)c1 (stereo not drawn)	-0.8	-1.3	-5.9	-1.4	.	.	.	.
Cc1c(OCC(=O)NCCCn2ccnc2)ccc2c3c(c(=O)oc12)CCCC3	8.1	-3.0	5.5	53.8*	-2.6	-8.5	-14.3	64.3*
CCOc1ccc(N(CC(=O)NCc2ccco2)C(=O)CCC(=O)Nc2ccccn2)cc1	.	-2.2	-3.6	-2.5	.	.	.	.
SMILES	HCV core dimer	IMP-1 inh-1	NadD inh	VIM-2 inh	IMP-1 inh-2	VIM-2 FRET inh	TEM-1 counter	VIM-2 confirm 2
CCN(CC)C(=O)CN1C(=O)/C(=C/c2ccccc2)SC1=S	-0.8	-2.1	-6.9	-0.9	.	.	.	.
CC(Oc1ccc2c3c(c(=O)oc2c1)CCCC3)C(=O)NC1CC(C)(C)NC(C)(C)C1 (stereo not drawn)	-2.1	-2.2	-5.0	15.3*	-3.0	0.6	-5.8	20.1*
CC1CN(Cc2c(O)ccc3c2oc(=O)c2ccccc23)CC(C)O1 (stereo not drawn)	18.1	-1.6	4.4	13.5*	-2.0	-16.3	-6.6	28.6*
Nc1[nH]n2c(=O)c3c(nc2c1N=Nc1ccccc1)CCCC3	-17.1	-0.7	15.5	-4.1	.	.	.	.
O=c1c2ccccc2oc2cc(NCCCN3CCOCC3)ccc12	1.7	-0.4	-3.3	16.9*	-2.5	-8.1	-11.6	21.8*
COc1cccc(NC(=O)CN(C)C(=O)COc2ccccc2Cc2ccccc2)c1	.	.	-7.5	.	.	.	.	.
CN1CCCC1CCNc1ccc2oc3ccccc3c(=O)c2c1 (stereo not drawn)	-3.3	1.9	.	15.7*	-1.8	-2.2	-4.8	17.5*
CCOC(=O)C1=CC[C@@H](c2ccccc2C(F)(F)F)N(S(=O)(=O)c2ccc(C)cc2)[C@H]1c1ccc(C#N)cc1	.	.	6.7	.	.	.	.	.
Cc1cccc(/C=C2/Sc3ccc(C(=O)NCCCN4CCOCC4)cc3NC2=O)c1	1.7	-2.9	-7.5	17.9*	-2.1	22.5*	-6.9	11.9*
CCOC(=O)c1cnc2c(CC)cccc2c1NCCCN1CCOCC1	-4.7	0.4	-4.1	24.4*	-3.1	0.9	-4.3	32.6*
Cc1ccc(COc2ccsc2-c2n[nH]c(=S)n2C)cc1	-5.2	-2.8	4.9	34.1*	-3.0	61.5*	-7.4	40.6*
Cc1cc(C)c2c(CN3CCCC3)cc(=O)oc2c1	.	.	-4.7	.	.	.	.	.
COc1ccc([C@H]2CC(=O)C[C@@H](CCn3cc(Cc4ccccc4)nn3)O2)cc1	.	.	1.9	.	.	.	.	.
